Hits are enriched below; roughly 4.8% of the tested compounds scored in any of these assays.
CSC inhib: cancer stem cell inhibition. cancer stem cell-like cells viability, luminescence. inhibition, % at 7.5 µM. 300,000 compounds, 1.1% hits; in the data active means inhibition above about 75%; inconclusive means no clear call, values can overlap the other calls; tested in HMLE shEcad cells
SKKanGAS inh: blocks kanamycin growth of S. pyogenes SKKanGAS strain | BacTiter-Glo, 6 h | inhibition, % at 7.5 µM | 300,000 compounds, 1.3% hits;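 active means mean replicate score, as percent of positive control median, at least 50; inconclusive means mean below 50 but one replicate at or above 50; inactive means mean and every replicate below 50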;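 further: strain carries kanamycin resistance gene driven by streptokinase promoter and grows in 40 µg/ml kanamycin; loss of luminescence reflects streptokinase promoter inhibition or plain growth inhibition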
Mdm2 MdmX PPI: disrupts the human Mdm2-MdmX interaction | O15151+Q00987 | SaOS-2 split-luciferase Mdm2/MdmX complementation, luminescence | inhibition, % at 8 µM | 330,000 compounds, 3% hits;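 active means inhibition of at least 50% at 8 µM in the primary screen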
Target sequence (O15151 whole entry, looked up): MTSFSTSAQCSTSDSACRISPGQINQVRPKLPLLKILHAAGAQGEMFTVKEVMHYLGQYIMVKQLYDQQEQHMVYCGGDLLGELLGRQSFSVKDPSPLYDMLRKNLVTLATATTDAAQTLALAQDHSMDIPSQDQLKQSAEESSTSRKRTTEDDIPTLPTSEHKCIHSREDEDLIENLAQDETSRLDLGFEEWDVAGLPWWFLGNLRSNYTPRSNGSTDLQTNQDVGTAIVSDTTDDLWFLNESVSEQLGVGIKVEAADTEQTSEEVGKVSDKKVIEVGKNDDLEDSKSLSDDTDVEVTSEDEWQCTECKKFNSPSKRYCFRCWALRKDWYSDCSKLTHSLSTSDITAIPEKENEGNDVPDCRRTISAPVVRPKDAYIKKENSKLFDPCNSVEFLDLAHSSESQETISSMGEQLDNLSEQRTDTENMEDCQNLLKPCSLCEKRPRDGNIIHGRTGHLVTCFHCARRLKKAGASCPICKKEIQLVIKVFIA
Target sequence (Q00987 whole entry, looked up): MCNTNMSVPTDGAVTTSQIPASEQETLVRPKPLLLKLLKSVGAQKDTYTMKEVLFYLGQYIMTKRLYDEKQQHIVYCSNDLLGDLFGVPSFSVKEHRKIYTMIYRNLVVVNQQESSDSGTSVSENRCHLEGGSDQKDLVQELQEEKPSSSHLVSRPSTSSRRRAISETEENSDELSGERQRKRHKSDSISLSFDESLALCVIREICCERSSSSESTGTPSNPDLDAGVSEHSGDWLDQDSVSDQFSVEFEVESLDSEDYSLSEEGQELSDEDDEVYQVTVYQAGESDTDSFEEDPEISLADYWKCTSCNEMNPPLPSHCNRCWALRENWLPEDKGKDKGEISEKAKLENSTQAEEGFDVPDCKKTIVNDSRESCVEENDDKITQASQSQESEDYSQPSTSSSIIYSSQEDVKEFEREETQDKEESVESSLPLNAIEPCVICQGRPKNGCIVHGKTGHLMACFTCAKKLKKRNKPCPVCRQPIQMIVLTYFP
Beta cell apopt: blocks beta cell apoptosis; INS-1E cytokine-induced death, ATP luminescence, 48 h; percent of positive-control rescue, neutral wells zero; protection from apoptosis, % (concentration not given with the values); 300,000 compounds, 0.8% hits; AID 435005;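 active means Every replicate reaches about 75%, or at least half do and their mean reaches it too, limit read from the data; inconclusive means At least half of replicates reach the limit but their mean does not; inactive means Under half of replicates reach the limit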;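 further: higher means more ATP so stronger rescue from cytokine killing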
CHOP UPR activ: apoptotic UPR (CHOP) activation | CHO-CHOP luciferase reporter, luminescence; percent of tunicamycin response over DMSO baseline | activation, % at 10 µM | 330,000 compounds, 0.34% hits;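 active means at 10 µM dose, activation of 40% or more, normalized to positive control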
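Evaluation: % reporter activation, DMSO baseline versus tunicamycin full activation; System: CHO-CHOP luciferase reporter cell line; Input: 500 cells/well; Incubation: 6 h compound treatment, 37 °C; Measured by: Steady-Glo luciferase luminescence; Dosing: one dose, 10 µM in 0.5% DMSO; Buffer or medium: F12 medium, 10% FBS; Benchmarks: positive tunicamycin 10 µg/mL, negative DMSO alone.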
UPR XBP1 act: activators of adaptive arm of unfolded protein response (XBP1). 330,000 compounds, 0.33% hits. activation, % at 20 µM. CHO-XBP1 luciferase reporter, IRE1-XBP1 UPR activation, luminescence; percent of tunicamycin response, DMSO as zero;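 active means versus positive control, 20 µM dose yields 30% or more activation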
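Assay system: IRE1-XBP1 luciferase reporter CHO line. Input: 1000 cells/well. Buffer or medium: F12 with 10% serum. Doses: 20 µM, 1% DMSO. Times: overnight seeding at 37 °C, 6 h compound treatment at 37 °C. Technique: Steady-Glo luciferase glow luminescence, 10 min after reagent addition.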
Large screens that a line does not name were inactive.

Cc1cc(=O)[nH]c(N=N/C(=N/Nc2ccc(O)cc2)c2ccccc2)n1	none
Oc1c(C(Nc2ccccn2)c2cccnc2)cc(Cl)c2cccnc12 (stereo not given)	SKKanGAS inh 95, Beta cell apopt 85
O=C(CN1CCN(S(=O)(=O)c2ccc(F)cc2)CC1)Nc1ccc(F)cc1F	none
FC(F)(F)c1cc(CCN2C(=S)NC[C@@H]2CC2CCCCC2)cc(C(F)(F)F)c1	CSC inhib 97.5, SKKanGAS inh 68.0
COc1ccc(Cl)cc1C(=O)NNC(=O)c1cccc([N+](=O)[O-])c1	none
COC(=O)c1cccc(NC(=O)CSc2nnc(C)o2)c1	none
Cc1ccc2c(CC(=O)Nc3ccc(F)c(S(=O)(=O)N4CCOCC4)c3)coc2c1	none (no result: CSC inhib, SKKanGAS inh)
CCn1nc(NC(=O)c2ccncc2)c2cc3ccc(C)cc3nc21	none (no result: CSC inhib)
CCCCCCCCOC(=O)C1=C(C)Nc2nnnn2C1c1cccs1 (stereo not given)	CSC inhib 102, SKKanGAS inh 107
CC(C)(C)C1CCC2(CC1)C(C#N)=C(SCC(=O)NC1CCCCC1)NC(=O)C2C#N (stereo not given)	CSC inhib inconclusive, Beta cell apopt 107
Cc1occc1C(=O)NNC(=O)COc1ccc(Br)cc1Br	none
CC(C)=CCc1cc([C@@H]2CC(=O)c3ccc(O)c(CC=C(C)C)c3O2)ccc1O	SKKanGAS inh 86
COc1cccc(CNCc2ccc(OC)cc2OC)c1	none (no result: Beta cell apopt)
COc1cc(CSc2nnnn2-c2ccc(C)cc2)cc(OC)c1OC	Beta cell apopt 102.0
CCOc1ccc(N2C(N)=NC(N)=NC2(C)C)cc1	SKKanGAS inh 95.1
O=C(O)c1cccc(NS(=O)(=O)c2ccc(S(=O)(=O)N3CCOCC3)cc2)c1	none (no result: CSC inhib, Beta cell apopt)
Cc1ccc(S(=O)(=O)N2CCOCC2)cc1NC(=O)CN1C(=O)NC(C)(c2ccc(Cl)cc2Cl)C1=O (stereo not given)	none (no result: SKKanGAS inh)
COc1ccc(NC(=O)c2ccccc2NC(=O)c2ccccc2)cc1	none
O=C(CC1CC2CCC1C2)Nc1nc(-c2ccccn2)cs1 (stereo not given)	SKKanGAS inh 76
O=C(COc1ccc(Cl)cc1Cl)Nc1ccc(C(=O)Nc2ccccc2C(=O)O)cc1	SKKanGAS inh 62
FC(F)(F)c1cccc(Sc2cc(C(F)(F)F)nc(-c3ccccn3)n2)c1	none
CCCCC(=O)NC(=S)NNC(=O)c1ccc(Cl)cc1Cl	SKKanGAS inh 90.3 (no result: CSC inhib, Mdm2 MdmX PPI, Beta cell apopt, CHOP UPR activ, UPR XBP1 act)
O=C(Nc1ccc2c(c1)OCCO2)c1ccccc1F	none
COc1cc(C(=O)NC(=S)Nc2nc(-c3ccc(F)cc3)cs2)cc(OC)c1OC	none
CCN(CC(=O)Nc1c(F)cccc1F)C(=O)Cn1[nH]c(=O)c2ccccc2c1=O	none (no result: CSC inhib, SKKanGAS inh)
Cc1ccc(-c2n[nH]c3c2CCC3)cc1	SKKanGAS inh 55.2
Cc1ccc(C2CC(c3ccc(C)cc3)n3nc(N)nc3N2)cc1 (stereo not given)	Beta cell apopt 103 (no result: CSC inhib)
COc1cccc(-c2nnc(NC(=O)c3cccc(F)c3)o2)c1	SKKanGAS inh 87
CCOC(=O)c1c(C)n(C)c2ccc(OC)c(NC(=O)CCN3CCC(Cc4ccccc4)CC3)c12	none
COc1ccc2cc(C(=O)N/N=C/c3cc(OC)c(OC)c(OC)c3)[nH]c2c1	none
COc1cnc(-c2ccccn2)nc1Sc1cccc(Cl)c1	SKKanGAS inh 67
COc1ccc(Cl)cc1C(=O)NNC(=S)NC(=O)c1ccc(F)c(F)c1	SKKanGAS inh 98.9 (no result: CSC inhib, Beta cell apopt)
O=C(NC(=S)NNC(=O)c1ccccc1O)c1cccs1	SKKanGAS inh 90 (no result: CSC inhib)
CC(NS(=O)(=O)OCC(Cl)(Cl)Cl)c1ccc(C(C)(C)C)cc1 (stereo not given)	CSC inhib inconclusive, SKKanGAS inh 93 (no result: Mdm2 MdmX PPI, CHOP UPR activ, UPR XBP1 act)
COc1ccc(-c2nn(-c3ccccc3)cc2C(=O)N(C)CC(=O)Nc2cccc(F)c2)cc1	CSC inhib 79.6 (no result: SKKanGAS inh)
COc1ccccc1OC(C)C(=O)N1CCN(Cc2ccc3c(c2)OCO3)CC1 (stereo not given)	none
O=C(COC(=O)c1cccs1)NCCc1ccc(F)cc1	none (no result: CSC inhib, SKKanGAS inh, Beta cell apopt)
CCOC(=O)c1cc(C)sc1NC(=O)CN1CCN(C(=O)C2CCCO2)CC1 (stereo not given)	none (no result: Beta cell apopt)
O=S(=O)(Nc1ccc(-c2csc(-c3ccccc3)n2)cc1)c1ccccc1	CSC inhib 148.5
CCOc1cc(C2NN=C(c3ccc(C)cc3)S2)ccc1O (stereo not given)	CSC inhib 105.2 (no result: SKKanGAS inh, Mdm2 MdmX PPI, CHOP UPR activ, UPR XBP1 act)
COC(=O)c1ccccc1S(=O)(=O)N1CCC(C(=O)Nc2ccc(N3CCOCC3)cc2)CC1	none (no result: SKKanGAS inh)
CC1CC(C)CN(S(=O)(=O)CCNC(=O)c2ccccc2)C1 (stereo not given)	none
COc1ccccc1C(=O)NNC(=S)NC(=O)c1sc2ccccc2c1Cl	SKKanGAS inh 94.0 (no result: CSC inhib)
O=C(Nc1nnc(-c2ccccc2)o1)c1cc(Cl)sc1Cl	SKKanGAS inh 89

Screens from PubChem.
